Biological target: T1, fMet-Leu-Phe receptor (Homo sapiens) (UniProt P21462)
T1 sequence (whole entry): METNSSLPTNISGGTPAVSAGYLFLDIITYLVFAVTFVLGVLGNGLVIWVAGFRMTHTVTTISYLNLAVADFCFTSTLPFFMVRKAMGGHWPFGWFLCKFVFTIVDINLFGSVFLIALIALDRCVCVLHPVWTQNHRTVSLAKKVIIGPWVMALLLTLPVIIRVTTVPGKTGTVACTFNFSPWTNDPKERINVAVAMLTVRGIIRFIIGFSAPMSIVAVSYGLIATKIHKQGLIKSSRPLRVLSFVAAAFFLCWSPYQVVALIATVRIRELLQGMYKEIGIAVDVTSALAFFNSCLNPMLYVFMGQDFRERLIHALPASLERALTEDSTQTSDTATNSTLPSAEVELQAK
Test: Inhibitory activity against Human formylpeptide receptor (FPR) of human leukemia HL-60 cells
Type: cell-based
Procedure, shortened: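 HL-60 cells differentiated 48 h with 0.2 mM dibutyryl cAMP, washed, then treated with 5 μM cytochalasin B (5–10 min, 37 °C). Stimulated 10 min with 30 nM f-MLF. N-acetyl-β-D-glucosaminidase release read at 410 nm on p-nitrophenyl substrate after spontaneous-release subtraction. Duplicate wells; IC20/IC50 as mean ± SD of independent experiments.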

Structure (SMILES) | IC20 [nM]
CC/C=C/C[C@@H](C)[C@@H](O)[C@H]1C(=O)N[C@@H](CC)C(=O)N(C)CC(=O)N(C)[C@H](CC(C)C)C(=O)N[C@H](C(C)C)C(=O)N(C)[C@H](CC(C)C)C(=O)N[C@@H](C)C(=O)N[C@H](CCCCN)C(=O)N(C)[C@@H](CC(C)C)C(=O)N(C)[C@@H](CC(C)C)C(=O)N(C)[C@@H](C(C)C)C(=O)N1C | 500
C/C=C/C[C@@H](C)[C@@H](O)[C@H]1C(=O)N[C@@H]([C@@H](C)O)C(=O)N(C)CC(=O)N[C@@H](CC(C)C)C(=O)N[C@@H](CC(C)C)C(=O)N(C)[C@H](CC(C)C)C(=O)N[C@@H](C)C(=O)N[C@](O)(C(C)C)C(=O)N(C)[C@@H](CC(C)C)C(=O)N[C@@H](CC(C)C)C(=O)N(C)[C@@H](C(C)C)C(=O)N1C | 140
C/C=C/C[C@@H](C)[C@@H](O)[C@H]1C(=O)N[C@@H]([C@@H](C)O)C(=O)N(C)CC(=O)N(C)[C@H](CC(C)C)C(=O)N[C@@H]([C@@H](C)CC)C(=O)N(C)[C@H](CC(C)C)C(=O)N[C@@H](C)C(=O)N[C@](O)(C(C)C)C(=O)N(C)[C@@H](CC(C)C)C(=O)N[C@@H](CC(C)C)C(=O)N(C)[C@@H](C(C)C)C(=O)N1C | 290
C/C=C/C[C@@H](C)[C@@H](O)[C@H]1C(=O)N[C@@H](CC)C(=O)N(C)CC(=O)N(C)[C@H](CC(C)C)C(=O)N[C@H](C(C)C)C(=O)N(C)[C@H](CC(C)C)C(=O)N[C@@H](C)C(=O)N[C@H](C)C(=O)N[C@@H](CC(C)C)C(=O)N(C)[C@@H](CC(C)C)C(=O)N(C)[C@@H](C(C)C)C(=O)N1C | 530
C/C=C/C[C@@H](C)[C@@H](O)[C@H]1C(=O)N[C@@H](C)C(=O)N(C)CC(=O)N(C)[C@H](CC(C)C)C(=O)N[C@H](C(C)C)C(=O)N(C)[C@H](CC(C)C)C(=O)N[C@@H](C)C(=O)N[C@H](C)C(=O)N(C)[C@@H](CC(C)C)C(=O)N[C@@H](CC(C)C)C(=O)N(C)[C@@H](C(C)C)C(=O)N1C | 200
C/C=C/C[C@@H](C)[C@@H](O)[C@H]1C(=O)N[C@@H](CC)C(=O)N(C)CC(=O)N(C)[C@H](CC(C)C)C(=O)N[C@H](C(C)C)C(=O)N(C)[C@H](CC(C)C)C(=O)N[C@@H](C)C(=O)N[C@H](C)C(=O)N(C)[C@@H](CC(C)C)C(=O)N[C@@H](CC(C)C)C(=O)N(C)[C@@H](C(C)C)C(=O)N1C | 650
C/C=C/C[C@@H](C)[C@@H](O)[C@H]1C(=O)N[C@@H](CC)C(=O)N(C)CC(=O)N[C@@H](CC(C)C)C(=O)N[C@H](C(C)C)C(=O)N(C)[C@H](CC(C)C)C(=O)N[C@@H](C)C(=O)N[C@H](C)C(=O)N(C)[C@@H](CC(C)C)C(=O)N(C)[C@@H](CC(C)C)C(=O)N(C)[C@@H](C(C)C)C(=O)N1C | > 10000
C/C=C/C[C@@H](C)[C@@H](O)[C@H]1C(=O)N[C@@H](CC)C(=O)N(C)CC(=O)N(C)[C@H](CC(C)C)C(=O)N[C@H](C(C)C)C(=O)N[C@@H](CC(C)C)C(=O)N[C@@H](C)C(=O)N[C@H](C)C(=O)N(C)[C@@H](CC(C)C)C(=O)N(C)[C@@H](CC(C)C)C(=O)N(C)[C@@H](C(C)C)C(=O)N1C | > 10000
C/C=C/C[C@@H](C)[C@@H](O)[C@H]1C(=O)N[C@@H]([C@@H](C)O)C(=O)N(C)CC(=O)N(C)[C@H](CC(C)C)C(=O)N[C@@H](CC(C)C)C(=O)N(C)[C@H](CC(C)C)C(=O)N[C@@H](C)C(=O)N[C@](O)(C(C)C)C(=O)N(C)[C@@H](CC(C)C)C(=O)N[C@@H](CC(C)C)C(=O)N(C)[C@@H](C(C)C)C(=O)N1C | 200
CCC[C@@H]1NC(=O)[C@H](CC(C)C)N(C)C(=O)[C@H](C(C)C)N(C)C(=O)[C@H](CC(C)C)N(C)C(=O)[C@H](CC(C)C)N(C)C(=O)[C@@H](C)NC(=O)[C@H](C)NC(=O)[C@@H](CC(C)C)N(C)C(=O)[C@H](C(C)C)NC(=O)[C@@H](CC(C)C)N(C)C(=O)CN(C)C1=O | 7600
CC(C)C[C@@H]1NC(=O)[C@@H](CC(C)C)N(C)C(=O)CN(C)C(=O)[C@H]([C@@H](C)O)NC(=O)[C@H]([C@H](O)[C@H](C)C/C=C/CO)N(C)C(=O)[C@H](C(C)C)N(C)C(=O)[C@H](CC(C)C)NC(=O)[C@H](CC(C)C)N(C)C(=O)[C@@](O)(C(C)C)NC(=O)[C@H](C)NC(=O)[C@@H](CC(C)C)N(C)C1=O | 470
C/C=C/C[C@@H](C)C[C@H]1C(=O)N[C@@H](CC)C(=O)N(C)CC(=O)N(C)[C@H](CC(C)C)C(=O)N[C@H](C(C)C)C(=O)N(C)[C@H](CC(C)C)C(=O)N[C@@H](C)C(=O)N[C@H](C)C(=O)N(C)[C@@H](CC(C)C)C(=O)N(C)[C@@H](CC(C)C)C(=O)N(C)[C@@H](C(C)C)C(=O)N1C | 2400
C/C=C/C[C@@H](C)[C@@H](O)[C@H]1C(=O)N[C@@H]([C@@H](C)O)C(=O)N(C)CC(=O)N(C)[C@H](CC(C)C)C(=O)N[C@H](C(C)C)C(=O)N(C)[C@H](CC(C)C)C(=O)N[C@@H](C)C(=O)N[C@H](C)C(=O)N(C)[C@@H](CC(C)C)C(=O)N[C@@H](CC(C)C)C(=O)N(C)[C@@H](C(C)C)C(=O)N1C | 2050

The next lines start with the values.

IC20 [nM] | Structure (SMILES)
> 10000 | CC[C@@H]1NC(=O)[C@H]([C@H](O)[C@H](C)C/C=C/CO)N(C)C(=O)[C@H](C(C)C)N(C)C(=O)[C@H](CC(C)C)N(C)C(=O)[C@H](CC(C)C)N(C)C(=O)[C@@H](C)NC(=O)[C@H](C)NC(=O)[C@@H](CC(C)C)N(C)C(=O)[C@@H](C(C)C)NC(=O)[C@@H](CC(C)C)N(C)C(=O)CN(C)C1=O
> 10000 | CC[C@@H]1NC(=O)[C@H](CC(C)C)N(C)C(=O)[C@H](C(C)C)N(C)C(=O)[C@H](CC(C)C)N(C)C(=O)[C@H](CC(C)C)N(C)C(=O)[C@@H](C)NC(=O)[C@H](C)NC(=O)[C@@H](CC(C)C)N(C)C(=O)[C@@H](C(C)C)NC(=O)[C@@H](CC(C)C)N(C)C(=O)CN(C)C1=O
1690 | CC[C@@H]1NC(=O)[C@H](CC2CCCCC2)N(C)C(=O)[C@H](C(C)C)N(C)C(=O)[C@H](CC(C)C)N(C)C(=O)[C@H](CC(C)C)N(C)C(=O)[C@@H](C)NC(=O)[C@H](C)NC(=O)[C@@H](CC(C)C)N(C)C(=O)[C@@H](C(C)C)NC(=O)[C@@H](CC(C)C)N(C)C(=O)CN(C)C1=O
3900 | CC/C=C/C[C@@H](C)[C@@H](O)[C@H]1C(=O)N[C@@H](C(C)C)C(=O)N(C)CC(=O)N(C)[C@H](CC(C)C)C(=O)N[C@H](C(C)C)C(=O)N(C)[C@H](CC(C)C)C(=O)N[C@@H](C)C(=O)N[C@H](C)C(=O)N(C)[C@@H](CC(C)C)C(=O)N(C)[C@@H](CC(C)C)C(=O)N(C)[C@@H](C(C)C)C(=O)N1C
> 10000 | CC/C=C/C[C@@H](C)[C@@H](O)[C@H]1C(=O)N[C@@H](CC)C(=O)N(C)CC(=O)N(C)[C@H](CC(C)C)C(=O)N[C@H](C(C)C)C(=O)N(C)[C@H](CC(C)C)C(=O)N[C@@H](CC)C(=O)N[C@H](C)C(=O)N(C)[C@@H](CC(C)C)C(=O)N(C)[C@@H](CC(C)C)C(=O)N(C)[C@@H](C(C)C)C(=O)N1C
200 | C/C=C/C[C@@H](C)[C@@H](O)[C@H]1C(=O)N[C@@H]([C@@H](C)O)C(=O)N(C)CC(=O)N(C)[C@H](CC(C)C)C(=O)N[C@@H](CC(C)C)C(=O)N(C)[C@H](CC(C)C)C(=O)N[C@@H](C)C(=O)N[C@H](C)C(=O)N(C)[C@@H](CC(C)C)C(=O)N[C@@H](CC(C)C)C(=O)N(C)[C@@H](C(C)C)C(=O)N1C
1000 | CC/C=C/C[C@@H](C)[C@@H](O)[C@H]1C(=O)N[C@@H](CC)C(=O)N(C)CC(=O)N(C)[C@@H]([C@@H](C)CC)C(=O)N[C@H](C(C)C)C(=O)N(C)[C@H](CC(C)C)C(=O)N[C@@H](C)C(=O)N[C@H](C)C(=O)N(C)[C@@H](CC(C)C)C(=O)N(C)[C@@H](CC(C)C)C(=O)N(C)[C@@H](C(C)C)C(=O)N1C
800 | C/C=C/C[C@@H](C)[C@@H](O)[C@H]1C(=O)N[C@@H]([C@@H](C)O)C(=O)N(C)CC(=O)N(C)[C@H](CC(C)C)C(=O)N[C@@H](CC(C)C)C(=O)N(C)[C@H](CC(C)C)C(=O)N[C@@H](C)C(=O)N[C@H](C)C(=O)N(C)[C@@H](CC(C)C)C(=O)N[C@@H](C)C(=O)N(C)[C@@H](C(C)C)C(=O)N1C
4200 | CC(C)C[C@@H]1C(=O)N[C@@H](C(C)C)C(=O)N(C)[C@H](CC(C)C)C(=O)N[C@@H](C)C(=O)N[C@H](C)C(=O)N(C)[C@@H](CC(C)C)C(=O)N(C)[C@@H](CC(C)C)C(=O)N(C)[C@@H](C(C)C)C(=O)N(C)[C@@H](CC(C)C)C(=O)N[C@@H](C(C)C)C(=O)N(C)CC(=O)N1C
8900 | C/C=C/C[C@@H](C)[C@@H](O)[C@H]1C(=O)N[C@@H](CCC)C(=O)N(C)CC(=O)N(C)[C@H](CC(C)C)C(=O)N[C@@H](CC(C)C)C(=O)N(C)[C@H](CC(C)C)C(=O)N[C@@H](C)C(=O)N[C@H](C)C(=O)N(C)[C@@H](CC(C)C)C(=O)N(C)[C@@H](CC(C)C)C(=O)N(C)[C@@H](C(C)C)C(=O)N1C
1700 | CCCCCC[C@H]1C(=O)N[C@@H](CC)C(=O)N(C)CC(=O)N(C)[C@H](CC(C)C)C(=O)N[C@H](C(C)C)C(=O)N(C)[C@H](CC(C)C)C(=O)N[C@@H](C)C(=O)N[C@H](C)C(=O)N(C)[C@@H](CC(C)C)C(=O)N(C)[C@@H](CC(C)C)C(=O)N(C)[C@@H](C(C)C)C(=O)N1C
2900 | C/C=C/C[C@@H](C)[C@@H](O)[C@H]1C(=O)N[C@@H](CC)C(=O)N(C)CC(=O)N(C)[C@H](CC(C)C)C(=O)N[C@H](C(C)C)C(=O)N(C)[C@H](CC(C)C)C(=O)N[C@@H](C)C(=O)N[C@H](C)C(=O)N(C)[C@@H](CC(C)C)C(=O)N(C)[C@@H](CC(C)C)C(=O)N(C)[C@@H]([C@@H](C)CC)C(=O)N1C
310 | C/C=C/C[C@@H](C)[C@@H](O)[C@H]1C(=O)N[C@@H](CC)C(=O)N(C)CC(=O)N(C)[C@H](CC(C)C)C(=O)N[C@H](C(C)C)C(=O)N(C)[C@H](CC(C)C)C(=O)N[C@@H](C)C(=O)N[C@H](C)C(=O)N(C)[C@@H](CC(C)C)C(=O)N(C)[C@@H](CC(C)C)C(=O)N(C)[C@@H](C)C(=O)N1C

From ChEMBL document CHEMBL1135620, “Cyclosporins: structure-activity relationships for the inhibition of the human FPR1 formylpeptide receptor” (J Med Chem, 2002)
